In assay [1] the test system is FaDu. The assay is described as follows: Synergistic induction of cell cycle arrest in human FADU cells at 0.5 uM followed by irradiation with 5Gy IR incubated for 6 hrs by propidium iodide staining based flow cytometry. In kind it is functional. In a few lines:
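FaDu or SCC-25 cells, untreated, given 5 Gy IR, drug, or drug plus 5 Gy. Cell-cycle distribution by propidium iodide staining and flow cytometry at 6 h and 24 h after treatment. G0/G1, S and G2/M fractions compared with control by t test.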

For assay [2], the system named is SCC-25. Kind of assay: Synergistic induction of apoptosis in human SCC25 cells at 0.5 uM followed irradiation with 5Gy IR by annexin V FITC and propidium iodide staining based flow cytometry. In kind it is functional, cell-based. Particulars: TDE = time-dependent effect. In a few lines:
(§1)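 FaDu or SCC-25 cells, untreated, given 5 Gy IR, drug, or both. Apoptotic cells measured by annexin V flow cytometry 48 h after treatment. Percentage compared with control by t test.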

The test system of assay [3] is SCC-25. The assay is described as follows: Synergistic antiproliferative activity against human SCC25 cells assessed as reduction in cell viability at 1 uM preincubated for 1 hr followed by irradiation with 5 Gy IR and measured after 6 days by MTT assay relative to control. The note with it: SCC-25, light or radiation study.
The subject of assay [4] is FaDu. The assay is described as follows: Induction of cell cycle arrest in human FADU cells at 0.5 uM by propidium iodide staining based flow cytometry. The format is functional. The method, boiled down: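 Cell-cycle distribution was measured by propidium iodide staining and flow cytometry. Readings were taken 6 and 24 h after compound alone, 5 Gy IR alone, or the combination, against control.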

In assay [5] the test system is FaDu. Kind of assay: Antiproliferative activity against human FADU cells assessed as fractional inhibition at 0.05 uM after 6 days in absence of irradiation by MTT assay. In kind it is functional. The method, boiled down:
(§2)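 FaDu or SCC-25 cells were grown in DMEM with 10% FBS at 37 °C and 5% CO2. They were seeded at 1000 cells/well in 96-well plates for 24 h, then dosed with compound (fresh DMSO stock diluted in medium) or vehicle. After 1 h, X-rays were given with a sliding 5 mm lead shield, so one plate held 0, 2.5, 5 and 10 Gy columns. After 6 days, MTT (0.5 mg/mL, 45 min) was added, then DMSO, and A570 was read. Values were normalised to the unirradiated vehicle control. Fractional inhibition = 1 − surviving fraction.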

The test system of assay [6] is SCC-25. The assay is described as follows: Selectivity ratio of IC50 for antiproliferative activity against human SCC25 cells assessed as reduction in colony formation unit to IC50 for antiproliferative activity against human SCC25 cells assessed as reduction in colony formation unit followed by irradiation with 5 Gy IR. In kind it is functional.
The test system of assay [7] is SCC-25. The assay is described as follows: Antiproliferative activity against human SCC25 cells assessed as fractional inhibition at 0.005 uM after 6 days in absence of irradiation by MTT assay. The format is functional. In a few lines: as §2
Assay [8] has as its system FaDu. The assay is described as follows: Synergistic antiproliferative activity against human FADU cells assessed as combination index at 0.005 uM preincubated for 1 hr followed by irradiation with 2.5 Gy IR and measured after 6 days by MTT assay. In kind it is functional. In a few lines:
(§3)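 Combination index was calculated by the Chou–Talalay median-effect method from the 6-day MTT viability data of the single-plate compound/X-ray (2.5, 5, 10 Gy) design. CI < 1 denotes synergy, CI = 1 additivity and CI > 1 antagonism.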

The test system of assay [9] is SCC-25. Kind of assay: Synergistic antiproliferative activity against human SCC25 cells assessed as fractional inhibition at 0.5 uM preincubated for 1 hr followed by irradiation with 5 Gy IR and measured after 6 days by MTT assay (reference value: 0.133). The format is functional. In a few lines:
(§4)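 SCC-25 cells seeded 1000/well in 96-well plates in DMEM/10% FBS and left 24 h. Drug or vehicle added, then after 1 h X-irradiated to 2.5, 5 or 10 Gy on one plate using a shifted lead shield. Plates incubated 6 days, then MTT (0.5 mg/mL, 45 min), DMSO solubilisation, absorbance at 570 nm. Fractional inhibition = 1 − fraction of surviving cells.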

In assay [10] the test system is SCC-25. Kind of assay: Synergistic antiproliferative activity against human SCC25 cells assessed as fractional inhibition at 5 uM preincubated for 1 hr followed by irradiation with 10 Gy IR and measured after 6 days by MTT assay (reference value: 0.347). In kind it is functional. The method, boiled down:
as §4

The test system of assay [11] is FaDu. Kind of assay: Synergistic antiproliferative activity against human FADU cells assessed as combination index at 0.05 uM preincubated for 1 hr followed by irradiation with 5 Gy IR and measured after 6 days by MTT assay. In kind it is functional. The method, boiled down:
as §3

The test system of assay [12] is SCC-25. Kind of assay: Synergistic induction of apoptosis in human SCC25 cells at 0.5 uM followed irradiation with 5Gy IR incubated for 48 hrs by annexin V FITC and propidium iodide staining based flow cytometry. In kind it is functional. The method, boiled down: as §1
The test system of assay [13] is SCC-25. The assay is described as follows: Synergistic antiproliferative activity against human SCC25 cells assessed as fractional inhibition at 0.05 uM preincubated for 1 hr followed by irradiation with 2.5 Gy IR and measured after 6 days by MTT assay (reference value: 0.011). The format is functional. The method, boiled down: as §4
Assay [14] has as its system SCC-25. Kind of assay: Inhibition of cell migration in human SCC25 cells at 0.5 uM incubated for 12 and 24 hrs by microscopic analysis. The format is functional, cell-based. In a few lines: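 Scratch assay: 10^5 cells/well were grown to confluence in 12-well plates, with mitomycin C to block proliferation. Cells were treated with compound for 24 h, with or without 5 Gy IR, then scratched with a pipette tip, washed with PBS and given fresh medium. Imaging was at 0, 6, 12 and 24 h. % migration = gap decrease relative to the 0 h gap.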

Assay [15] has as its system FaDu. The assay is described as follows: Synergistic induction of apoptosis in human FADU cells assessed as decrease in Bcl2 at 0.5 uM followed by irradiation with 5 Gy IR incubated for 48 hrs by immunoblot analysis. In kind it is functional, cell-based. In a few lines: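 FaDu cells received drug, 5 Gy IR, or both; vehicle-only controls. Lysates collected after 48 h and immunoblotted with primary antibodies to NRF2, cyclin B1, CDK1, Bax and Bcl-2. Membranes stripped and reprobed for beta-actin as loading control.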

Assay [16] deals with FaDu. The assay is described as follows: Synergistic antiproliferative activity against human FADU cells assessed as combination index at 0.5 uM preincubated for 1 hr followed by irradiation with 2.5 Gy IR and measured after 6 days by MTT assay. In kind it is functional. The method, boiled down:
as §3

Assay [17] has as its system FaDu. Kind of assay: Synergistic antiproliferative activity against human FADU cells assessed as combination index at 5 uM preincubated for 1 hr followed by irradiation with 2.5 Gy IR and measured after 6 days by MTT assay. In kind it is functional. In a few lines: as §3
The subject of assay [18] is SCC-25. The assay is described as follows: Synergistic antiproliferative activity against human SCC25 cells assessed as combination index at 5 uM preincubated for 1 hr followed by irradiation with 10 Gy IR and measured after 6 days by MTT assay. The format is functional. The method, boiled down: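 SCC-25 cells grown in DMEM with 10% FBS at 37 °C, 5% CO2, seeded 1000 cells/well in 96-well plates and left 24 h. Drug in DMSO, diluted in complete medium, added 1 h before X-irradiation. A movable 5 mm lead shield gave 0, 2.5, 5 or 10 Gy on one plate. After 6 days, MTT readout at 570 nm. Combination index by Chou–Talalay from viability data.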

The test system of assay [19] is SCC-25. The assay is described as follows: Synergistic antiproliferative activity against human SCC25 cells assessed as fractional inhibition at 0.05 uM preincubated for 1 hr followed by irradiation with 5 Gy IR and measured after 6 days by MTT assay (reference value: 0.133). In kind it is functional. The method, boiled down: as §4
The subject of assay [20] is FaDu. The assay is described as follows: Synergistic antiproliferative activity against human FADU cells assessed as reduction in colony formation unit followed by irradiation with 5 Gy IR and measured after 10 to 14 days by crystal violet staining based assay. In kind it is functional, cell-based.

Active and inactive are the calls of the source. The calls are words filed in the database; no cut-off is given here.

These results are taken from ChEMBL document CHEMBL4364341, “Radiosensitization of Head and Neck Squamous Cell Carcinoma (HNSCC) by a Podophyllotoxin” (ACS Med Chem Lett, 2019).

`COc1ccc2c(c1)N(CCO)C1=C(C(=O)OC1)C2c1ccccc1` (stereo unspecified): the result in assay [1] and in assay [4] was inactive. Moreover, the Activity entry in assay [2] is “Tde”. Further, in assay [3], the inhibition at 1 µM amounted to 65%. Besides, the “fractional inhibitory concentration index (FICI)” value stood at 0.186 in [5]; 0.009 in [7]; 0.658 in assay [9]; 0.71 in assay [10]; 0.74 in assay [13]; 0.05 in assay [19]. In assay [6], the “Ratio IC50” value worked out at 2. Further, the CI was 0.406 in [8]; 1.18 in assay [11]; 0.377 in assay [16]; 1.225 in assay [17]; 1.017 in assay [18]. Moreover, the “fold change (FC)” value in assay [12] was 7. For the same molecule, in assay [14], the inhibition result is “inactive”. Further, the result in [15] was Active. In addition, in assay [20], the inhibition result is “Dose-dependent effect”. Besides, the IC50 in assay [20] (light or radiation study) was determined as 496 nM.
